Test results from ChEMBL document CHEMBL1123098, “Activity of platinum(II) intercalating agents against murine leukemia L1210” (J Med Chem, 1985).

Experiments:
L1210 [1] = test: Growth inhibition of L1210 murine leukemia cells determined in culture; type: functional, cell-based, Mus musculus
Summary of the method: (§1)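 L1210 cells were grown in Minimum Essential Medium with 15% fetal calf serum, 2 mM glutamine and gentamycin, at 37 °C without agitation under 5% O2-10% CO2. Drug was diluted in sterile water and added to 5 × 10^4 cells/mL, with water-only controls. Exposure was continuous for 48 h, or in some cases a 2-h pulse followed by 48-h incubation. Cells were Coulter-counted and growth as % of control was plotted against concentration. IC50 is the mean of at least two determinations.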

L1210 [2] = test: Growth inhibition of L1210 leukemia was determined in culture; type: functional, cell-based, Mus musculus; summary of the method: as §1

Row | Substance | IC50 (L1210 [1]) [µM] | IC50 (L1210 [2]) [µM]
1 | DICHLORODIPHENYLPLATINUM TRIHYDRATE | 23 | –
2 | (1,3-Diaminopropane)(1,10-phenanthroline)-platinum (II) dichloride Monohydrate | 1 | –
3 | (Ethylenediamine)(1,10-phenanthroline)-platinum (II) dichloride Dihydrate | 2 | –
4 | (4-BromoThiophenolato)(2,2':6',2''-terpyridine)platinum (II) Chloride Dihydrate | 9 | –
5 | (1,3-Diamino-2-hydroxypropane)(3,4,7,8-tetramethyl-1,10-phenanthroline)platinum (II) dichloride Dihydrate | 5 | –
6 | (4-ChloroThiophenolato)(2,2':6',2''-terpyridine)platinum (II)DiChloro Trihydrate | 9 | –
7 | (4-methyloxyThiophenolato)(2,2':6',2''-terpyridine)platinum (II) Chloride Trihydrate | 9 | –
8 | (Thiophenolato)(2,2':6',2''-terpyridine)platinum (II) Chloride Monohydrate | – | 6
9 | (1,4-Diaminebutane) ([2,2']Bipyridinyl)platinum (II) dichloride | > 500 | –
10 | (4-AmmonioThiophenolato)(2,2':6',2''-terpyridine)platinum (II) dichloride Dihydrate | 32 | –
11 | (1,4-Diaminobutane)(1,10-phenanthroline)-platinum (II) dichloride Monohydrate | 110 | –
12 | (1,3-Diaminepropane) ([2,2']Bipyridinyl)platinum (II) dichloride Pentahydrate | 9 | –
13 | (Ethylenediamine)3,4,7,8-tetramethyl-1,10-phenanthroline)platinum (II) dichloride Dihydrate Dihydrate | 0.7 | –
14 | (1,4-Diamino-butane)(3,4,7,8-tetramethyl-1,10-phenanthroline)platinum (II) dichloride | 50 | –
15 | (Ethylenediamine) ([2,2']Bipyridinyl)platinum (II) dichloride Dihydrate | 33 | –
16 | (1,3-Diaminopropane)(1,10-phenanthroline)-platinum (II) dichloride Dihydrate | 14 | –
17 | (1,3-Diamine-2-hydroxypropane) ([2,2']Bipyridinyl)platinum (II) dichloride | 43 | –
18 | (2-methyloxyThiophenolato)(2,2':6',2''-terpyridine)platinum (II) Chloride Trihydrate | 10 | –
19 | (4-methylThiophenolato)(2,2':6',2''-terpyridine)platinum (II) Chloride Dihydrate | 12 | –
20 | (1-Thionaphthalato) (2,2':6',2''-terpyridine)platinum (II) dichloride Dihydrate | 5 | –
21 | (2,2':6',2''-terpyridine)platinum (II) dichloride Trihydrate | 450 | –
